In ChEMBL document CHEMBL1130854, “Diarylsulfonamides as selective, non-peptidic thrombin inhibitors” (Bioorg Med Chem Lett, 1998):

What was measured:
[1] = Inhibitory activity against trypsin/plasmin/factor Xa
[2] = Compound was tested for the concentration which causes a doubling of the thrombin clotting time of human plasma.; type: functional
Method in brief: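 Human plasma thrombin clotting time measured across inhibitor concentrations (μM). Coagulation time (sec) fitted to y = a + b·x^c, a being the uninhibited clotting time and b, c shape/location parameters. Value taken as the concentration that doubles the clotting time (IC200).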

Prothrombin = Prothrombin (Homo sapiens, UniProt P00734); test: Inhibitory activity against thrombin

SMILES | Ki [1] | IC200 [2] | Ki (Prothrombin)
O=S(=O)(Nc1cccc(OCCNc2ccncc2)c1)c1ccccc1 | > 500 µM | 2.3 µM | –
Cc1cc(NS(=O)(=O)c2ccccc2)cc(OCCNc2ccncc2)c1 | > 500 µM | 0.29 µM | 0.023 µM
Cc1cc(NS(=O)(=O)c2ccccc2)cc(OCCCCN=C(N)N)c1 | > 500 µM | 10 µM | 0.18 µM
Cc1cc(NS(=O)(=O)c2ccccc2)cc(OCCN=C(N)N)c1 | > 500 µM | 38 µM | 2 µM
Cc1cc(NS(=O)(=O)c2ccccc2)cc(OCCCCCN)c1 | > 500 µM | >250 µM | 9.9 µM
Cc1cc(NS(=O)(=O)c2ccccc2)cc(OCCCN=C(N)N)c1 | > 500 µM | 10 µM | 0.63 µM
Cc1cc(NS(=O)(=O)c2ccccc2)cc(OCCCCCN=C(N)N)c1 | > 500 µM | 188 µM | 6.4 µM
Cc1cc(NS(=O)(=O)c2ccccc2)cc(OCCCN)c1 | > 500 µM | >250 µM | 170 µM
Cc1cc(NS(=O)(=O)c2ccccc2)cc(OCCCCN)c1 | > 500 µM | 179 µM | 6.5 µM
Cc1cc(NS(=O)(=O)c2ccccc2)cc(OCCN)c1 | > 500 µM | >250 µM | 240 µM
Cc1cc(NS(=O)(=O)c2ccccc2)cc(OCCCCCCN)c1 | > 500 µM | >250 µM | 9 µM
Cc1cc(NS(=O)(=O)c2ccccc2)cc(OCCCCCCN=C(N)N)c1 | > 500 µM | 237 µM | 7 µM
